Source: ChEMBL document CHEMBL1154734, “Small-sized human immunodeficiency virus type-1 protease inhibitors containing allophenylnorstatine to explore the S2' pocket” (J Med Chem, 2009)
≈ marks a conversion by molar mass, not a printed value.

Key:
[1] = biological target: Protease (Human immunodeficiency virus 1) (UniProt Q9YQ12); assay: Inhibition of HIV1 recombinant protease at 50 nM after 15 mins by fluorescence assay
Procedure, shortened: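 Recombinant HIV-1 protease was assayed in MES–NaOH pH 5.5 with DTT, EDTA and NaCl, with inhibitor at 50 nM final (500 nM DMSO stock). The substrate was H-Lys-Ala-Arg-Val-Tyr-Phe(p-NO2)-Glu-Ala-Nle-NH2, and the reaction ran 15 min at 37 °C. It was stopped with 1 N HCl. The N-terminal fragment was quantified by RP-HPLC with fluorescence at ex 275/em 305 nm.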

[2] = tested on: Human immunodeficiency virus 1; assay: Antiviral activity against HIV1 pNL4-3 infected in human MT4 cells assessed as inhibition of virus-induced cytopathic effect after 5 days by MTT assay; format: functional, organism-based; details: Human immunodeficiency virus 1, pNL4-3, MT4, 120 h
Procedure, shortened: (§1)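 HIV-1 (IIIB or pNL4-3) inoculated into MT-4 cells. Cultures were treated with an equal volume of a 1% DMSO solution of compound at several concentrations plus 10% fetal bovine serum, then incubated 5 days at 37 °C in CO2, in triplicate. After MTT, optical density gave the percent cytopathic effect reduction. EC50 was fitted to a median-effect equation.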

[3] = tested on: Human immunodeficiency virus 1; assay: Antiviral activity against HIV1 3B infected in human MT4 cells assessed as inhibition of virus-induced cytopathic effect after 5 days by MTT assay in absence of human serum; format: functional, organism-based; details: Human immunodeficiency virus 1, 3B, MT4, 120 h; procedure, shortened: as §1
[4] = tested on: Human immunodeficiency virus 1; assay: Antiviral activity against HIV1 3B infected in human MT4 cells assessed as inhibition of virus-induced cytopathic effect after 5 days by MTT assay in presence of 50% human serum; format: functional, organism-based; details: Human immunodeficiency virus 1, 3B, MT4, 120 h
Procedure, shortened: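 MT-4 cells were infected with wild-type HIV-1 (IIIB or pNL4-3) in the presence of 50% human serum. Compound was added at several concentrations from a 1% DMSO solution, and cells were incubated 5 days at 37 °C in triplicate. Cytopathic effect reduction was read by MTT optical density, and EC50 was derived from a median-effect equation fit.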

[5] = tested on: Human immunodeficiency virus 1; assay: Ratio of EC50 for HIV1 3B infected in human MT4 cells in presence of 50% human serum to EC50 for HIV1 3B infected in human MT4 cells in absence of human serum; format: functional
[6] = Aqueous solubility in 0.1% TFA after 30 mins by RP-HPLC analysis; format: physicochemical; details: 0.1% TFA in water
[7] = tested on: Human immunodeficiency virus 1; assay: Antiviral activity against indinavir-resistant HIV1 harboring L10R/M46I/L63P/V82T/I84V mutant protease infected in human MT4 cells assessed as inhibition of virus-induced cytopathic effect after 5 days by MTT assay; format: functional, organism-based; details: Human immunodeficiency virus 1, MT4, 120 h
Procedure, shortened: (§2)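 MT-4 cells inoculated with HIV-1 wild-type pNL4-3 or indinavir-resistant IND-R, then given an equal volume of compound in 1% DMSO at several concentrations with 10% fetal bovine serum. Incubated 5 days at 37 °C in CO2, in triplicate. MTT read-out by optical density gave percent cytopathic-effect reduction; EC50 was fitted to a median-effect equation.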

[8] = tested on: Human immunodeficiency virus 1; assay: Fold resistance, ratio of EC50 for indinavir-resistant HIV1 harboring L10R/M46I/L63P/V82T/I84V mutant protease infected in human MT4 cells to EC50 for HIV1 pNL4-3 infected in human MT4 cells; format: functional; procedure, shortened: as §2
[9] = tested on: Human immunodeficiency virus 1; assay: Antiviral activity against HIV1 3B infected in human MT4 cells assessed as inhibition of virus-induced cytopathic effect after 5 days by MTT assay; format: functional, organism-based; details: Human immunodeficiency virus 1, 3B, MT4, 120 h; procedure, shortened: as §1
[10] = biological target: Protease (Human immunodeficiency virus 1) (UniProt Q9YQ12); assay: Inhibition of HIV1 recombinant protease at 1 nM after 3 hrs by fluorescence assay

Sequence of Protease (Human immunodeficiency virus 1) (Q9YQ12 as listed by the source): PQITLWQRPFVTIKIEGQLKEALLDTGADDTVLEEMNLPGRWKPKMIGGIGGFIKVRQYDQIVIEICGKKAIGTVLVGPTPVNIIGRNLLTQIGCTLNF

inhibition [1]	inhibition [10]	Structure (SMILES)	EC50 [2]	EC50 [3]	EC50 [4]	Ratio EC50 [5]	solubility at 0.5 h [6]	EC50 [7]	Ratio EC50 [8]	EC50 [9]
52%		Cc1c(O)cccc1C(=O)N[C@@H](Cc1ccccc1)[C@H](O)C(=O)N1CSC(C)(C)[C@H]1C(=O)N[C@H](C)c1ccccc1								617 nM
91%		Cc1c(O)cccc1C(=O)N[C@@H](Cc1ccccc1)[C@H](O)C(=O)N1CSC(C)(C)[C@H]1C(=O)N[C@@H]1CCc2ccccc21								353 nM
94%		Cc1c(O)cccc1C(=O)N[C@@H](Cc1ccccc1)[C@H](O)C(=O)N1CSC(C)(C)[C@H]1C(=O)NC/C=C\CO								1200 nM
66%		Cc1c(O)cccc1C(=O)N[C@@H](Cc1ccccc1)[C@H](O)C(=O)N1CSC(C)(C)[C@H]1C(=O)N[C@@H]1c2ccccc2C[C@@H]1O								550 nM
97%		Cc1c(O)cccc1C(=O)N[C@@H](Cc1ccccc1)[C@H](O)C(=O)N1CSC(C)(C)[C@H]1C(=O)N[C@H]1CCc2ccccc21								73 nM
		Cc1cc(N)cc(C)c1OCC(=O)N[C@@H](Cc1ccccc1)[C@H](O)C(=O)N1CSC(C)(C)[C@H]1C(=O)N[C@H]1c2ccccc2C[C@H]1O	450 nM	357 nM	1500 nM	4.2	3740 µg/mL (≈ 5.78 mM)	1420 nM	3.2	
76%		Cc1c(O)cccc1C(=O)N[C@@H](Cc1ccccc1)[C@H](O)C(=O)N1CSC(C)(C)[C@H]1C(=O)NC1CCCCCC1								332 nM
91%		Cc1cc(N)cc(C)c1OCC(=O)N[C@@H](Cc1ccccc1)[C@H](O)C(=O)N1CSC(C)(C)[C@H]1C(=O)NC/C=C\CO		184 nM	433 nM	2.3	9320 µg/mL (≈ 15.9 mM)			
65%		Cc1c(O)cccc1C(=O)N[C@@H](Cc1ccccc1)[C@H](O)C(=O)N1CSC(C)(C)[C@H]1C(=O)NC1CCC1								119 nM
98%	66%	Cc1c(O)cccc1C(=O)N[C@@H](Cc1ccccc1)[C@H](O)C(=O)N1CSC(C)(C)[C@H]1C(=O)NCc1c(Cl)cccc1Cl								39 nM
91%	24%	Cc1c(O)cccc1C(=O)N[C@@H](Cc1ccccc1)[C@H](O)C(=O)N1CSC(C)(C)[C@H]1C(=O)NCc1c(F)cccc1F								51 nM
91%		Cc1cccc(C)c1OCC(=O)N[C@@H](Cc1ccccc1)[C@H](O)C(=O)N1CSC(C)(C)[C@H]1C(=O)NC(C)(C)C		1290 nM	4500 nM					
85%		Cc1ccccc1CNC(=O)[C@H]1N(C(=O)[C@@H](O)[C@H](Cc2ccccc2)NC(=O)COc2c(C)cc(N(C)C)cc2C)CSC1(C)C		758 nM	3900 nM	5.1	3830 µg/mL (≈ 5.92 mM)			
97%	53%	Cc1c(F)cccc1CNC(=O)[C@H]1N(C(=O)[C@@H](O)[C@H](Cc2ccccc2)NC(=O)c2cccc(O)c2C)CSC1(C)C								56 nM
		Cc1cccc(C)c1OCC(=O)N[C@@H](Cc1ccccc1)[C@@H](O)C[C@H](Cc1ccccc1)NC(=O)[C@H](C(C)C)N1CCCNC1=O [LOPINAVIR]	16 nM					385 nM	24	30 nM
88%		CCCNC(=O)[C@H]1N(C(=O)[C@@H](O)[C@H](Cc2ccccc2)NC(=O)c2cccc(O)c2C)CSC1(C)C								91 nM
85%		CNc1cc(C)c(OCC(=O)N[C@@H](Cc2ccccc2)[C@H](O)C(=O)N2CSC(C)(C)[C@H]2C(=O)NCc2ccccc2C)c(C)c1		191 nM	560 nM	2.9	2990 µg/mL (≈ 4.72 mM)			
95%	31%	Cc1c(O)cccc1C(=O)N[C@@H](Cc1ccccc1)[C@H](O)C(=O)N1CSC(C)(C)[C@H]1C(=O)N[C@@H](C)c1ccccc1								79 nM
99%	77%	Cc1cccc(Cl)c1CNC(=O)[C@H]1N(C(=O)[C@@H](O)[C@H](Cc2ccccc2)NC(=O)c2cccc(O)c2C)CSC1(C)C								32 nM
95%		Cc1cc(N)cc(C)c1OCC(=O)N[C@@H](Cc1ccccc1)[C@H](O)C(=O)N1CSC(C)(C)[C@H]1C(=O)NCc1c(Cl)cccc1Cl		158 nM	648 nM	4.1	1180 µg/mL (≈ 1.75 mM)			
64%		CCNC(=O)[C@H]1N(C(=O)[C@@H](O)[C@H](Cc2ccccc2)NC(=O)c2cccc(O)c2C)CSC1(C)C								182 nM
92%		Cc1c(O)cccc1C(=O)N[C@@H](Cc1ccccc1)[C@H](O)C(=O)N1CSC(C)(C)[C@H]1C(=O)N[C@H]1c2ccccc2C[C@H]1O								100 nM

Structure (SMILES)	inhibition [1]	inhibition [10]	EC50 [2]	EC50 [3]	EC50 [4]	Ratio EC50 [5]	solubility at 0.5 h [6]	EC50 [7]	Ratio EC50 [8]	EC50 [9]
Cc1cccc(C)c1CNC(=O)[C@H]1N(C(=O)[C@@H](O)[C@H](Cc2ccccc2)NC(=O)COc2c(C)cc(N)cc2C)CSC1(C)C	99%		122 nM	41 nM	150 nM	3.6	1250 µg/mL (≈ 1.98 mM)	409 nM	3.4	
Cc1c(O)cccc1CNC(=O)[C@H]1N(C(=O)[C@@H](O)[C@H](Cc2ccccc2)NC(=O)c2cccc(O)c2C)CSC1(C)C	95%	41%	162 nM					155 nM	1	120 nM
Cc1cc(N)cc(C)c1OCC(=O)N[C@@H](Cc1ccccc1)[C@H](O)C(=O)N1CSC(C)(C)[C@H]1C(=O)N[C@H]1CCc2ccccc21	97%		48 nM	32 nM	241 nM	7.5	1710 µg/mL (≈ 2.71 mM)	416 nM	8.7	
Cc1cc(N)cc(C)c1OCC(=O)N[C@@H](Cc1ccccc1)[C@H](O)C(=O)N1CSC(C)(C)[C@H]1C(=O)NC(C)(C)C	92%		280 nM	132 nM	601 nM	4.5	6020 µg/mL (≈ 10.5 mM)	2030 nM	7.3	
Cc1c(O)cccc1C(=O)N[C@@H](Cc1ccccc1)[C@H](O)C(=O)N1CSC(C)(C)[C@H]1C(=O)NC1CCCC1	94%		290 nM					2200 nM	7.6	125 nM
Cc1ccccc1CNC(=O)[C@H]1N(C(=O)[C@@H](O)[C@H](Cc2ccccc2)NC(=O)COc2c(C)cc(N)cc2C)CSC1(C)C	98%		103 nM	83 nM	249 nM	3	2640 µg/mL (≈ 4.27 mM)	568 nM	5.5	
C=CCNC(=O)[C@H]1N(C(=O)[C@@H](O)[C@H](Cc2ccccc2)NC(=O)COc2c(C)cc(N)cc2C)CSC1(C)C	91%		54 nM	66 nM	284 nM	4.3	12800 µg/mL (≈ 23.1 mM)	470 nM	8.7	
C=CCNC(=O)[C@H]1N(C(=O)[C@@H](O)[C@H](Cc2ccccc2)NC(=O)c2cccc(O)c2C)CSC1(C)C	93%		141 nM					173 nM	1.2	123 nM
Cc1c(O)cccc1C(=O)N[C@@H](Cc1ccccc1)[C@H](O)C(=O)N1CSC(C)(C)[C@H]1C(=O)NC1CCCCC1	86%		240 nM					1730 nM	7.2	207 nM
C#CCNC(=O)[C@H]1N(C(=O)[C@@H](O)[C@H](Cc2ccccc2)NC(=O)c2cccc(O)c2C)CSC1(C)C	90%		558 nM					1930 nM	3.5	110 nM
Cc1cc(N)cc(C)c1OCC(=O)N[C@@H](Cc1ccccc1)[C@H](O)C(=O)N1CSC(C)(C)[C@H]1C(=O)NC1CCCC1	90%		620 nM	373 nM	1900 nM	5	7480 µg/mL (≈ 12.8 mM)	3010 nM	4.9	
